Source: PubChem
T cruzi repl = inhibitors of intracellular T. cruzi growth, primary screen, luminescence, NIH3T3 host cells; T. cruzi beta-gal in NIH3T3, 90 h; inhibition, % (concentration not given with the values); actives 1.4% (n = 300,000);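 active = mean inhibition across valid replicates above about 55%, limit read from the data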;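 also: signal also drops with host cell toxicity which is not excluded here; 0% = plate median of DMSO wells and 100% = zero luminescence signal; higher percent means less beta-gal luminescence so fewer parasites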
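Read-out: Parasite load inhibition, % | Test system: Mouse NIH/3T3 fibroblasts infected with β-gal-expressing T. cruzi Tulahuen C4 | Amount: 5,000 cells/well | Medium: DMEM, 2% fetal bovine serum | Signal: GalScreen β-gal luminescence, detergent lysis, 60 min | Timing: 3 h attach, ≥90 h co-culture | Also added: Tulahuen C4 trypomastigotes, 5000/well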
GPR7 antag = GPR7 receptor antagonists, primary screen, cell-based, fluorescence, single concentration; Neuropeptides B/W receptor type 1 (Homo sapiens), P48145; GPR7-expressing cells, fluorescence antagonist assay; inhibition, % at 4.4 µM; actives 1.1% (n = 290,000); in the data active = inhibition above about 16%, passing the limit was not always enough;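 also: cells stimulated with the agonist NPW; 0% = agonist with vehicle and 100% = vehicle without agonist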
Target sequence (P48145 whole entry, looked up): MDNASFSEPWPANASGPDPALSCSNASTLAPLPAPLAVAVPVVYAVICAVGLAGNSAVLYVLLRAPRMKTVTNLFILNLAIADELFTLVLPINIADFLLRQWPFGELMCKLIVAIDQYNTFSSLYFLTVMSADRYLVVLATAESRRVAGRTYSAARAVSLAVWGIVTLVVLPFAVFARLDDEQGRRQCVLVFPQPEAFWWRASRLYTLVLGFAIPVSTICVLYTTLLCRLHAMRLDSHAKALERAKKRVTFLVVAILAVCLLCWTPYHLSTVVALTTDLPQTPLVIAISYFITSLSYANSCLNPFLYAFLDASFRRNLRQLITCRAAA
Jurkat NFkB inh = inhibitors of induced NF-kB luciferase reporter, primary screen, TCR NF-kB activation inhibitor project, cell-based, luminescence, uHTS; actives 0.53% (n = 330,000); Jurkat, PMA/ionomycin-induced NF-kB luciferase reporter; AID 435003, 2010; inhibition, % at 4 µM; in the data active = inhibition above about 50%
HSF1 inh = HSF1 inhibitors in luciferase reporter cells, primary screen, cell-based, NIH3T3, luminescence. actives 0.77% (n = 300,000). AID 2098, 2009. activity change, negative = inhibition, % at 7.5 µM (by protocol). NIH3T3-HGL HSE-luciferase, MG132-induced, luminescence 8 h; stronger effect = lower value;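 active = more than half of replicate wells show activity change below -50%, luminescence cut by over half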;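 also: luciferase reports HSF-1 transcriptional activity via heat shock element; 0% = median of DMSO wells and -100% = zero luminescence signal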
HSF1 activator = HSF-1 activators, primary screen, NIH3T3-HGL cells, MG132 stress, luminescence, single point; NIH3T3-HGL HSF-1 luciferase reporter, 8 h; 100% = twice DMSO control signal; activation, % at 9 µM; actives 1.7% (n = 300,000); AID 504408, 2011;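 active = mean replicate activation of at least 50% with a set share of replicates each reaching 50%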;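 also: 0% = median of the neutral control wells and 100% = twice that signal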
697 NFkB inh = inhibitors of PMA/ionomycin-induced NF-kB reporter, 697 cells, primary screen, B-cell NF-kB inhibitor project, cell-based, luminescence, uHTS; inhibition, % at 4 µM; 697 B-cell NF-kB luciferase reporter, 16 h; actives 0.33% (n = 330,000); in the data active = inhibition above about 35%
697 NFkB conf = PMA/ionomycin-induced NF-kB reporter inhibitors, 697 retest, confirmation, B-cell NF-kB inhibitor project, cell-based, luminescence, single concentration | shares compounds with 697 NFkB inh | 697 B-cell NF-kB luciferase, 16 h | inhibition, % at 4 µM | actives 35% (n = 2,000) | AID 449746, 2010; in the data active = inhibition mostly above about 28%, no sharp cut-off; inactive = mostly below about 22%
* hit, by the source's call; i = inactive; x = no result given. An excerpt weighted towards active compounds, which were near 4.8% of everything screened.

SMILES	T cruzi repl	GPR7 antag	Jurkat NFkB inh	HSF1 inh	HSF1 activator	697 NFkB inh	697 NFkB conf
COc1cc2c(cc1OC)C(c1cccs1)N(C(=O)c1cccnc1)CC2 (stereo not given)	-33	8	39	-3	-15	-29	x
O=C(CN1CCN(CC(=O)Nc2ccccc2Cl)CC1)NCC1(N2CCCCC2)CCCCC1	x	x	8	x	x	11	x
Cc1c(C2(O)CCCCC2)[nH]c2ccc(C(F)(F)F)cc12	x	x	-57	x	x	-357	-175
O=C(Nc1cccc2ccccc12)c1ccc(OC(=S)N2CCOCC2)cc1	18	-14	-130	11	5	-366	-419
Oc1ccccc1C=Nc1ccccc1-c1nc2ccccc2[nH]1	-6	-2	-40	7	28	-268	-81
Cc1nc2c(-c3ccc(F)cc3)cnn2c(N)c1-c1ccc(F)cc1	32	12	-149	-56*	-62	-357	-252
CCC(NC(=O)CCc1c(C)c2cc3c4c(oc3cc2oc1=O)CCCC4)C(=O)O (stereo not given)	0	-3	14	-24	-25	49*	19
C=CCNC(=O)c1onc(CSc2ccc(F)c(F)c2)c1C(=O)NCC=C	-11	x	-5	14	18	1	x
CSc1ncccc1C(=O)NC(C)CCc1ccccc1 (stereo not given)	-17	3	-10	-4	-9	3	x
CC(C)c1ccc(/C=C2\SC(=S)N(CCC(=O)N3CCCCC3CCO)C2=O)cc1 (stereo not given)	-10	-15	6	0	-4	70*	71*
O=c1[nH]c2ccccc2nc1/C=C(\O)c1cccs1	8	-7	-31	20	34	-62	x
CC(C)n1cc(/C=N/Nc2ccc(C(=O)O)cc2)c2ccccc21	4	-1	7	-82*	-84	-305	-10
COC(=O)c1cccc(C(=O)N2CCCC(C(=O)c3cc(F)ccc3F)C2)c1 (stereo not given)	-4	-5	-2	-1	-2	39*	-3
Cc1ccc(S(=O)(=O)c2c(N)n(CCCO)c3nc4ccccc4nc23)cc1	-4	0	6	12	27	14	x
Cc1ccc(CSc2nnc(SCC(=O)N/N=C/C=C/c3ccccc3[N+](=O)[O-])s2)cc1	10	-2	-7	9	15	66*	55*
CC12CN(C(=O)c3cccc([N+](=O)[O-])c3)C3(C#N)CC1CCC23C (stereo not given)	0	-4	-10	-5	-7	3	x
CCOc1ccc(S(=O)(=O)/N=C(/Nc2ccc(OC)cc2)c2ccccc2)cc1	6	-19	6	1	13	2	x
CNC(=O)COC(=O)c1cccnc1SC	-7	-2	5	0	10	35*	12
O=C(O)c1ccc(N/N=C/c2cccc(C(F)(F)F)c2)cc1	3	-2	-20	-4	14	-443	18
CC(NC(=O)/C=C/c1ccco1)c1nc2ccccc2n1Cc1c(Cl)cccc1Cl (stereo not given)	38	-3	-3	23	33	-34	x
Cn1c(-c2ccccc2)cc2onc(-c3ccccc3)c2c1=O	x	x	-66	x	x	-325	-360
O=C(CCCl)Nc1nc2c(s1)CCc1ccccc1-2	2	-9	23	146	175*	-266	-15
CCn1c(=O)c2cc(C(=O)NC(C)C)sc2c2ccccc21	-4	-7	4	6	9	37*	28*
COc1cccc2sc(N(CCN(C)C)C(=O)/C=C/c3cccs3)nc12	-4	-5	15	x	x	8	x
COc1ccc(-c2cnc3c(c2)CCC3(C#N)C#N)cc1	-10	17	x	-19	-31	x	x
SMILES	T cruzi repl	GPR7 antag	Jurkat NFkB inh	HSF1 inh	HSF1 activator	697 NFkB inh	697 NFkB conf
Cc1ccc(C(=O)NCCNC(=O)c2ccc(F)cc2)cn1	-4	-8	-10	-3	-6	-3	x
CC(C)(C)C(=O)Nc1sc(-c2ccccc2)cc1C(=O)O	-10	-3	-20	20	20	i	i
COc1ccc(CNCC(O)(c2ccc(Cl)cc2)c2ccc(Cl)cc2)cc1OC	15	23	6	x	x	-21	x
Cc1cc(OCc2cc(C(=O)N(C)CCOc3ccccc3)no2)cc(C)c1Cl	26	-4	-13	9	8	13	x
CCCn1c(SCC#N)nc2c(c1=O)C1(CCCC1)Cc1ccccc1-2	23	-19	0	14	32	15	x
CCN(CC)C(=O)Cn1c(C)c(/C=C/c2cc[n+](C)cc2)c2ccccc21	5	-3	3	0	10	7	x
CN1CCN(C(=O)c2cnn3c(C(F)(F)F)cc(-c4cccs4)nc23)CC1	3	-2	-17	1	-8	-9	x
CCc1ccc(OCc2nc(-c3ccccn3)no2)c(Br)c1	35	-8	-112	6	37	-352	-310
CCOC(=O)N1CCN(c2ncnc3c2[nH]c2ccc(OC)cc23)CC1	31	2	-8	-4	-13	37*	38*
CC1=NOC(=O)/C1=C\c1ccc2c(c1)OCO2	-10	-5	7	-7	3	5	x
O=C(O)CCSc1ncnc2sc(-c3ccccc3)cc12	-2	-11	22	-64*	-65	81*	62*
O=C(NCC1(N2CCOCC2)CCCCC1)c1cccc(S(=O)(=O)N2CCc3ccccc3C2)c1	26	5	1	1	15	21	x
CC(C)c1nc2oc3c(NCC4CCCO4)ncnc3c2c2c1CCC2 (stereo not given)	17	-16	7	-13	-3	42*	24
OCCNCc1cc(Br)ccc1OCc1ccccc1	3	9	2	0	19	-5	x
CCCc1nc(C)cc(N2CCN(c3ccccc3)CC2)n1	10	-2	-15	14	17	-13	x
CCCCN(C(=O)c1cc(-c2ccco2)nc2ccccc12)c1c(N)n(CCC)c(=O)[nH]c1=O	x	x	-9	x	x	8	x
C=CCNC(=S)Nc1ccc(Br)cc1F	-12	-11	1	8	12	-30	x
O=C(CCN1C(=O)/C(=C/c2ccc3c(c2)OCO3)SC1=S)Nc1ccc(C(=O)O)cc1	13	-8	2	-3	-8	-2	x
